# Measured values published in ChEMBL document CHEMBL2016465, “Host-directed Inhibitors of Myxoviruses: Synthesis and in vitro Biochemical Evaluation” (ACS Med Chem Lett, 2011).
# Experiments:
# Measles morbillivirus [1] = experiment: Antiviral activity against Measles virus; type: functional, organism-based
# Summary of the method: (§1)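 Run on actively dividing cells. EC50 from four-parameter variable-slope nonlinear regression, reported as the average of four experiments ± SEM. Highest concentration tested was 75 μM.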
# Measles morbillivirus [2] = experiment: Antiviral activity against Measles virus MVi/Alaska USA/16.00 genotype H2 infected in african green monkey Vero cells assessed as reduction in viral-induced cytopathogenicity; type: functional, organism-based; conditions: MVi/Alaska USA/16.00 genotype H2, Vero; summary of the method: as §1
# Vero = experiment: (§2) Cytotoxicity against african green monkey Vero cells after 24 hrs by MTT assay; type: cell-based; conditions: chlorocebus sabaeus, vero, 24 h
# Summary of the method: (§3)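 Run on confluent cell monolayers to reflect acute toxicity. CC50 is given as the range of two experiments. Highest concentration tested was 75 μM.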
# [3] = as §2; type: cell-based; conditions: chlorocebus sabaeus, Vero cells; summary of the method: as §3
# [4] = system: unidentified influenza virus; experiment: Antiviral activity against Influenza virus; type: functional, organism-based
# Paramyxoviridae = experiment: Antiviral activity against Paramyxovirus measured 28 to 36 hrs post infection by cell based virus yield reduction assay; type: functional
# Measles morbillivirus [5] = experiment: Antiviral activity against Measles virus MVi/Alaska USA/16.00 genotype H2 infected in african green monkey Vero cells measured 28 to 36 hrs post infection by cell based virus yield reduction assay; type: functional, organism-based; conditions: MVi/Alaska USA/16.00 genotype H2, Vero; summary of the method: as §1
# Human respirovirus 3 = experiment: Antiviral activity against Human parainfluenza virus 3; type: functional, organism-based
# [6] = system: Respiratory syncytial virus; experiment: Antiviral activity against Respiratory syncytial virus; type: functional, organism-based; conditions: human respiratory syncytial virus
# Mumps virus = experiment: Antiviral activity against Mumps virus; type: functional, organism-based; conditions: Mumps orthorubulavirus
SMILES,EC50 (Measles morbillivirus [2]) [nM],other results
COc1ccc(-n2c(SC(C)C(=O)Nc3ncc(Cl)cc3Cl)nc3ccccc32)cc1 (stereo not drawn),350,EC50 (Measles morbillivirus [1]): 200 nM; CC50 (Vero): > 75000 nM
O=C(CSc1nc2ccccc2n1-c1ccccc1)Nc1ncc(Cl)cc1Cl,–,EC50 (Measles morbillivirus [1]): 700 nM
Cc1cccc(-n2c(SCC(=O)Nc3ncc(Cl)cc3Cl)nc3ccccc32)c1,–,EC50 (Measles morbillivirus [1]): 2100 nM
COc1ccc(-n2c(S[C@@H](C)C(=O)Nc3ccc(C)cc3Cl)nc3ccccc32)cc1,300,–
COc1ccc(-n2c(S[C@H](C)C(=O)Nc3ccc(C)cc3Cl)nc3ccccc32)cc1,200,–
COc1ccc(Cn2c(NC(C)C(=O)Nc3ccc(C)cc3Cl)nc3ccccc32)cc1 (stereo not drawn),> 150000,–
COc1ccc(-n2c(CCC(=O)Nc3ccc(C)cc3Cl)nc3ccccc32)cc1,> 150000,–
Cc1ccc(NC(=O)[C@H](C)Oc2nc3ccccc3n2Cc2ccccc2)c(Cl)c1,> 150000,–
COc1ccc(-n2c([S+]([O-])C(C)C(=O)Nc3ccc(C)cc3Cl)nc3ccccc32)cc1 (stereo not drawn),1300,CC50 (Vero): > 75000 nM
COc1ccc(-n2c(S(=O)(=O)C(C)C(=O)Nc3ccc(C)cc3Cl)nc3ccccc32)cc1 (stereo not drawn),> 150000,–
Cc1ccc(NC(=O)C(C)Sc2nc3ccccc3n2Cc2ccccc2)c(Cl)c1 (stereo not drawn),400,CC50 (Vero): > 75000 nM
COc1ccc(Cn2c(SC(C)C(=O)Nc3ccc(C)cc3Cl)nc3ccccc32)cc1 (stereo not drawn),700,CC50 (Vero): > 75000 nM
COc1ccc(-n2c(SC(C)C(=O)Nc3ncc(C(F)(F)F)cc3Cl)nc3ccccc32)cc1 (racemic),400,CC50 at 24 h [3]: 9200 nM
CC(Sc1nc2ccccc2n1-c1ccc(F)cc1)C(=O)Nc1ncc(Cl)cc1Cl (racemic),100,CC50 at 24 h [3]: 5900 nM
CCOc1ccc(-n2c(SC(C)C(=O)Nc3ncc(Cl)cc3Cl)nc3ccccc32)cc1 (racemic),100,CC50 at 24 h [3]: 18500 nM
COc1ccc(-n2c(SC(C)C(=O)Nc3nc(C)c(Cl)cc3Cl)nc3ccccc32)cc1 (racemic),200,CC50 at 24 h [3]: 7250 nM
COc1ccc(-n2c(SC(C)C(=O)Nc3ccc(Cl)cn3)nc3ccccc32)cc1 (racemic),> 75000,–
COc1ccc(-n2c(SC(C)C(=O)Nc3nc(C)c(Br)cc3Br)nc3ccccc32)cc1 (racemic),500,CC50 at 24 h [3]: 9700 nM
COc1ccc(-n2c(SC(C)C(=O)Nc3ncc(C)cc3Cl)nc3ccccc32)cc1 (racemic),50,CC50 at 24 h [3]: 880 nM
CCOc1ccc(-n2c(SC(C)C(=O)Nc3cc(C)cc(C)n3)nc3ccccc32)cc1 (racemic),1200,–
Cc1nnc(NC(=O)C(C)Sc2nc3ccccc3n2-c2ccc(F)cc2)nc1C (racemic),17400,–
COc1ccc(-n2c(SC(C)C(=O)Nc3cc(C)nn3C)nc3ccccc32)cc1 (racemic),500,CC50 (Vero): 75000 nM
COc1ccc(-n2c(SC(C)C(=O)Nc3nnc(C)c(C)n3)nc3ccccc32)cc1 (racemic),9300,–
COc1ccc(-n2c(SC(C)C(=O)Nc3nc(C)cc(Cl)n3)nc3ccccc32)cc1 (racemic),> 75000,–
COc1ccc(-n2c(SC(C)C(=O)Nc3nc(C)cs3)nc3ccccc32)cc1 (racemic),2800,–
COc1ccc(-n2c(SC(C)C(=O)Nc3cc(C)no3)nc3ccccc32)cc1 (racemic),400,CC50 (Vero): > 75000 nM
COc1ccc(-n2c(SC(C)C(=O)Nc3cc(Br)ccc3Br)nc3ccccc32)cc1 (racemic),1400,–
COc1ccc(-n2c(SC(C)C(=O)Nc3ccc(C)cc3Cl)nc3ccccc32)cc1 (racemic),200,EC50 [4]: 10 nM; EC50 (Paramyxoviridae): 10 nM; CC50 (Vero): > 75000 nM; EC50 (Measles morbillivirus [5]): 30 nM; EC50 (Human respirovirus 3): 10 nM; EC50 [6]: 10 nM; EC50 (Mumps virus): 10 nM
